ChEMBL document CHEMBL2086331, “Novel triazolopyridylbenzamides as potent and selective p38α inhibitors” (Bioorg Med Chem Lett, 2012)
Values belong to the molecule of their own block, whether it stands above or below them.

What was measured:
[1] = test system: Blood; assay: Inhibition of LPS-induced TNFalpha production in human whole blood; type: functional, tissue-based
[2] = Stability in human hepatic microsomes assessed as compound turnover at 5 uM incubated for 30 mins in presence of NADPH; type: ADME; details: liver microsomes, read-out: Drug degradation
Outline: (§1)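 Rat or human hepatic microsomes (1 mg/mL) with NADPH, test compound 5 µM, 30 min at 37 °C; readout is % turnover of parent.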

[3] = target: Cytochrome P450 2C9 (Homo sapiens, UniProt P11712); assay: Inhibition of CYP2C9 at < 25 uM; type: ADME
Chain of Cytochrome P450 2C9 (P11712 whole entry): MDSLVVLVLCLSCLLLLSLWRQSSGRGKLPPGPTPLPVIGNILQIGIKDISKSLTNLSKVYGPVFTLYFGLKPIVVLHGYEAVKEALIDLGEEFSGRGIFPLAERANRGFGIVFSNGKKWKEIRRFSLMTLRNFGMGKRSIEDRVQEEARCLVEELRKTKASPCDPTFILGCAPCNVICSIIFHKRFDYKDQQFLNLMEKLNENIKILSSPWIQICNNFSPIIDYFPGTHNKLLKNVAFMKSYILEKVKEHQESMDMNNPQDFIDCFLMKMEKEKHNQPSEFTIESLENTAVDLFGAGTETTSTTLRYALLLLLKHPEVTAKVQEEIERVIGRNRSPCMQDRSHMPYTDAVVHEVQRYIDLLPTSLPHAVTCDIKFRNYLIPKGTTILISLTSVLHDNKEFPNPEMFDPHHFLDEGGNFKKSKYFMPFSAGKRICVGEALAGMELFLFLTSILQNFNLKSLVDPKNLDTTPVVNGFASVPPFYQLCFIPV

[4] = target: T1, Proto-oncogene tyrosine-protein kinase receptor Ret (Homo sapiens, UniProt P07949); assay: Inhibition of RET at 10 uM
T1 sequence (P07949 whole entry): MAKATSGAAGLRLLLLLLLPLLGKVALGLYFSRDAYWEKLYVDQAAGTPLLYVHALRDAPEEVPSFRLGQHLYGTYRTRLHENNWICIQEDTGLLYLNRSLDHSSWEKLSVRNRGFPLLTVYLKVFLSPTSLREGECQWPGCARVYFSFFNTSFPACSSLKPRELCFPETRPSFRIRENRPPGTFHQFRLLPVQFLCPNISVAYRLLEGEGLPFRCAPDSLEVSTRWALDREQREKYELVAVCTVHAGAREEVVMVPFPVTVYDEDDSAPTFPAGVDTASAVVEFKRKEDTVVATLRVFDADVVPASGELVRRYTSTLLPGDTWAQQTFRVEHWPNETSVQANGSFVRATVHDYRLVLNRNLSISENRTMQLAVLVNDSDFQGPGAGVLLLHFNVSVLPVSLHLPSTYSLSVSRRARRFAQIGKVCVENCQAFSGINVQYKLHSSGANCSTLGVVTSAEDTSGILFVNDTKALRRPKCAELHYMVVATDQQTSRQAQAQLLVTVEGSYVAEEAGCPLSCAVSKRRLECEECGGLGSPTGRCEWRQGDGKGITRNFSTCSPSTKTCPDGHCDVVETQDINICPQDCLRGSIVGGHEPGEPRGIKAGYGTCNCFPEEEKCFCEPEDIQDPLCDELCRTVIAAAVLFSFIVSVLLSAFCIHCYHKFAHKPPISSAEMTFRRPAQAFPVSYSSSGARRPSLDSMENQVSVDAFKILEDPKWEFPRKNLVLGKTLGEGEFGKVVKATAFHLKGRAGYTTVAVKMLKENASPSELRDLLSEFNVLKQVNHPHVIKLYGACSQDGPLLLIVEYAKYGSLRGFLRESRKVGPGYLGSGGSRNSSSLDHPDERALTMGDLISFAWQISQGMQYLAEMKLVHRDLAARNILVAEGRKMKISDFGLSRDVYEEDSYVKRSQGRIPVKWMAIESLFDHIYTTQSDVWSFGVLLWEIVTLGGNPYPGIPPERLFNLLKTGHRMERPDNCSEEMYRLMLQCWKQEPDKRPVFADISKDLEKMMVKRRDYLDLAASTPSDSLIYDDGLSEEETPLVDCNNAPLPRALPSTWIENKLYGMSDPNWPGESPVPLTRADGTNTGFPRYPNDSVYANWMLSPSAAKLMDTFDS
Outline: (§2)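 Upstate 55-kinase panel; single inhibitor concentration 10 µM, duplicate wells, ATP at the Km of each kinase.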

[5] = target: Cytochrome P450 2D6 (Homo sapiens, UniProt P10635); assay: Inhibition of CYP2D6 at < 25 uM; type: ADME
Chain of Cytochrome P450 2D6 (P10635 whole entry): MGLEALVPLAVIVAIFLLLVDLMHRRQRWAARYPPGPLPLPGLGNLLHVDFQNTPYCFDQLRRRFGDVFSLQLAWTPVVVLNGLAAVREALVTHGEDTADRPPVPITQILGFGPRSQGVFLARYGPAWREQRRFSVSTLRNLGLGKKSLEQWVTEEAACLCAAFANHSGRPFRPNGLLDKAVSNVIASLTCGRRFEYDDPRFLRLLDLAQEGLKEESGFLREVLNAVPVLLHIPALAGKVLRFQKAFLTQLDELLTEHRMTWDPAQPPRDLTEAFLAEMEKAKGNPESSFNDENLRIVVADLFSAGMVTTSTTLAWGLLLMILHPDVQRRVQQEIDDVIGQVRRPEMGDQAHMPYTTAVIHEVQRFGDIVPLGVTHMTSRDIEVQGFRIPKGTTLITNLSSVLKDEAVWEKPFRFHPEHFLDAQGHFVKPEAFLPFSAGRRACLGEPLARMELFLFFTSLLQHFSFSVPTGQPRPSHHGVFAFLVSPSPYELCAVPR

[6] = Clearance in beagle dog at 1 mg/kg, iv; type: ADME, organism-based, Canis lupus familiaris; design: dose 1 mg/kg, route intravenous; details: in vivo
Outline: (§3)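 Beagle dogs dosed 1 mg/kg iv or 1 mg/kg po; pharmacokinetic parameters reported as mean values of n = 2 animals.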

[7] = AUC in Wistar rat at 1 mg/kg, iv; type: ADME, organism-based; design: dose 1 mg/kg, route intravenous; details: plasma
Outline: (§4)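 Wistar rats, single dose either iv 1 mg/kg in 40% PEG + 0.4% HCl 1 N, or oral 10 mg/kg in 0.5% methylcellulose + 0.1% Tween 80; plasma PK parameters reported as mean values (n = 2).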

[8] = Clearance in Wistar rat at 1 mg/kg, iv; type: ADME, organism-based; design: dose 1 mg/kg, route intravenous; details: in vivo; outline: as §4
[9] = Protein binding in human plasma; type: ADME, cell-free; details: read-out: PPB (converted)
[10] = Protein binding in rat plasma; type: ADME, cell-free; details: read-out: PPB (converted)
[11] = AUC in Wistar rat at 10 mg/kg, po; type: ADME, organism-based; design: dose 10 mg/kg, route oral; details: plasma; outline: as §4
[12] = test system: CHO; assay: Cytotoxicity against CHO cells; type: cell-based; details: Cricetulus griseus
[13] = target: RAF proto-oncogene serine/threonine-protein kinase (Homo sapiens, UniProt P04049); assay: Inhibition of c-Raf at 10 uM; outline: as §2
Chain of RAF proto-oncogene serine/threonine-protein kinase (P04049 whole entry): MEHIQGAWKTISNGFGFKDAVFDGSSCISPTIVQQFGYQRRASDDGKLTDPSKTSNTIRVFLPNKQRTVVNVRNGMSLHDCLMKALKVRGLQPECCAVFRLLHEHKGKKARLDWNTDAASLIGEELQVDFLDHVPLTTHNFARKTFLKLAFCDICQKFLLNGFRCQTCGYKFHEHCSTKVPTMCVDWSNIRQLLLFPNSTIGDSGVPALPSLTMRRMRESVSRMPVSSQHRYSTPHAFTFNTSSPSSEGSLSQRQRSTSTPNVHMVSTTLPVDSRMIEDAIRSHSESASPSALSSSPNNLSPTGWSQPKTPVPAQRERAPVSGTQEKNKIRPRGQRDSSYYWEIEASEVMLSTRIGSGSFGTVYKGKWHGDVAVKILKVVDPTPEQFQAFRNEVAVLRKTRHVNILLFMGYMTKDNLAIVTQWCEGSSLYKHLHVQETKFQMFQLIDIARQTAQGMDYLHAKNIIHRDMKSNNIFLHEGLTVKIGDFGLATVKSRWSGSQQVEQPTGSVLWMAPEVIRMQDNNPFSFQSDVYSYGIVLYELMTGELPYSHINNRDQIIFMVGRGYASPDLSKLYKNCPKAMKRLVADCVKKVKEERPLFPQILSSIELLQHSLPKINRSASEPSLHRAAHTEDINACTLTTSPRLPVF

[14] = Passive permeability from basolateral to apical side in human Caco2 cells at 12.5 uM; type: ADME, cell-based; details: Caco-2, read-out: permeability
Outline: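 Caco-2 monolayer, test compound 12.5 µM; passive apparent permeability measured in both AB and BA directions, reported in 10^-6 cm/s.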

[15] = target: T2, Cytochrome P450 1A2 (Homo sapiens, UniProt P05177); assay: Inhibition of CYP1A2 at < 25 uM; type: ADME
T2 sequence (P05177 whole entry): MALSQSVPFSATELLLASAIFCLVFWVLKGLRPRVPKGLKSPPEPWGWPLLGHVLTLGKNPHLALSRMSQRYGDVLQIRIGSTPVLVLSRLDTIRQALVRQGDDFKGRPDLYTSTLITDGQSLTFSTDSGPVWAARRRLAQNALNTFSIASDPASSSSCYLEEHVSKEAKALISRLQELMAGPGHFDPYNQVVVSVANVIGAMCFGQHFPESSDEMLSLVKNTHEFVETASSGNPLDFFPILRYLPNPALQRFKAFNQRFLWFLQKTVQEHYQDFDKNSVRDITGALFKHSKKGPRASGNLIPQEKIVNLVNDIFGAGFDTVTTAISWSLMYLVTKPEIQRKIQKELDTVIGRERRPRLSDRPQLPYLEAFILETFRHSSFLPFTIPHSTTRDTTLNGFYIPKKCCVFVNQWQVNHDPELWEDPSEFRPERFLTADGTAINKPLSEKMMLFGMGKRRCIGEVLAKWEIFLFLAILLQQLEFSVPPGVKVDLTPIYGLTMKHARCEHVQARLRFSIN

[16] = Half life in beagle dog at 1 mg/kg, iv; type: ADME, organism-based, Canis lupus familiaris; design: dose 1 mg/kg, route intravenous; details: in vivo; outline: as §3
[17] = Stability in rat hepatic microsomes assessed as compound turnover at 5 uM incubated for 30 mins in presence of NADPH; type: ADME; details: liver microsomes, read-out: Drug degradation; outline: as §1
[18] = AUC in beagle dog at 1 mg/kg, iv; type: ADME, organism-based, Canis lupus familiaris; design: dose 1 mg/kg, route intravenous; details: plasma; outline: as §3
[19] = target: Cytochrome P450 3A4 (Homo sapiens, UniProt P08684); assay: Inhibition of CYP3A4 at < 25 uM; type: ADME
Chain of Cytochrome P450 3A4 (P08684 whole entry): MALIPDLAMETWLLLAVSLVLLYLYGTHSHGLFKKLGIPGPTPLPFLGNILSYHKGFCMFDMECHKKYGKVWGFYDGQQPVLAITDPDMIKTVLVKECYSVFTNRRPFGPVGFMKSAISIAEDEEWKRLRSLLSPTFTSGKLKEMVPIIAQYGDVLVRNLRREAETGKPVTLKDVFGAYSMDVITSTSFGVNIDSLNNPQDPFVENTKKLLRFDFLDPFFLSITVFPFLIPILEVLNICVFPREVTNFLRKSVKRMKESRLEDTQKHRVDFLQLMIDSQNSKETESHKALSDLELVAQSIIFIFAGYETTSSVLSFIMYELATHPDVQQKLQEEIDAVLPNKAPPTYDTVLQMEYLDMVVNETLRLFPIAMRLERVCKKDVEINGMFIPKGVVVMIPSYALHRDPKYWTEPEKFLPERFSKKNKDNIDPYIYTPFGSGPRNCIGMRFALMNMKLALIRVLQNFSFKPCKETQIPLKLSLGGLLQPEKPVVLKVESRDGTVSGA

[20] = Volume of distribution at steady state in Wistar rat at 1 mg/kg, iv; type: ADME, organism-based; design: dose 1 mg/kg, route intravenous; details: in vivo, read-out: Vdss; outline: as §4
[21] = in vitro; details: human, Caco-2
[22] = Volume of distribution at steady state in beagle dog at 1 mg/kg, iv; type: ADME, organism-based, Canis lupus familiaris; design: dose 1 mg/kg, route intravenous; details: in vivo, read-out: Vdss; outline: as §3
[23] = Cmax in Wistar rat at 10 mg/kg, po; type: ADME, organism-based; design: dose 10 mg/kg, route oral; details: in vivo; outline: as §4
[24] = test system: CHO; assay: Toxicity against CHO cells; type: cell-based, Cricetulus griseus; details: chinese hamster
[25] = Oral bioavailability in Wistar rat at 10 mg/kg; type: ADME, organism-based; details: in vivo; outline: as §4
[26] = Half life in Wistar rat at 1 mg/kg, iv; type: ADME, organism-based; design: dose 1 mg/kg, route intravenous; details: in vivo; outline: as §4
[27] = target: Cytochrome P450 2C19 (Homo sapiens, UniProt P33261); assay: Inhibition of CYP2C19 at < 25 uM; type: ADME
Chain of Cytochrome P450 2C19 (P33261 whole entry): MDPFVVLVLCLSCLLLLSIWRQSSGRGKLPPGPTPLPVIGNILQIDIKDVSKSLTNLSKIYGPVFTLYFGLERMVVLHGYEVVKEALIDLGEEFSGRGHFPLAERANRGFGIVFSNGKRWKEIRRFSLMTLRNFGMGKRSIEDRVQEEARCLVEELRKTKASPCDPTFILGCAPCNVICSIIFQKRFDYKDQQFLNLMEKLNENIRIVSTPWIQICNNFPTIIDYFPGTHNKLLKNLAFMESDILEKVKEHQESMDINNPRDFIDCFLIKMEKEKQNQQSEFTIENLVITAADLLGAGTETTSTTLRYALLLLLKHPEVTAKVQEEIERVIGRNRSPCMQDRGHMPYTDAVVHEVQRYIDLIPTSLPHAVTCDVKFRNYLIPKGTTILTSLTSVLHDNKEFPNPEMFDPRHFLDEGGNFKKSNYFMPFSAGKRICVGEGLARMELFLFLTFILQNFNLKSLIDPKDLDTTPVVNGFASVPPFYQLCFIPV

[28] = Oral bioavailability in beagle dog at 1 mg/kg; type: ADME, organism-based, Canis lupus familiaris; details: in vivo; outline: as §3
[29] = target: T1, Proto-oncogene tyrosine-protein kinase receptor Ret; assay: Inhibition of RET
[30] = Cmax in beagle dog at 1 mg/kg, po; type: ADME, organism-based, Canis lupus familiaris; design: dose 1 mg/kg, route oral; details: in vivo; outline: as §3
[31] = AUC in beagle dog at 1 mg/kg, po; type: ADME, organism-based, Canis lupus familiaris; design: dose 1 mg/kg, route oral; details: plasma; outline: as §3
[32] = test system: CHO; assay: Cytotoxicity against CHO cells at 200 uM; type: cell-based, Cricetulus griseus; details: chinese hamster
[33] = test system: Rattus norvegicus; assay: Inhibition of TNFalpha release in rat LPS-induced endotoxemia model dosed orally 1 hr prior to LPS challenge and measured 1.5 hrs post LPS challenge; type: functional; details: po
Outline: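 Rats given compound orally 1 h before LPS challenge to induce endotoxemia; plasma TNFα quantified 1.5 h after LPS, at peak TNF production.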

[34] = test system: Rattus norvegicus; assay: Antiarthritic effect in rat adjuvant-induced arthritis model assessed as inhibition of right paw edema at 3 mg/kg, po dosed daily during last 10 days of test; type: functional; details: 240 h
Outline: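 Arthritis induced by complete Freund's adjuvant injected into left hind paw; oral compound daily over final 10 days of protocol; right (non-injected) paw volume monitored, result as % inhibition of oedema.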

Structure (SMILES): Cc1ccc(C(=O)NC2CC2)cc1-c1c(F)cn2c(C(C)(C)C)nnc2c1F
IC50 [1]: 516 nM

Structure (SMILES): Cc1c(F)cc(C(=O)NC2CC2)cc1-c1ccn2c(C3CCOCC3)nnc2c1
IC50 [1]: 405 nM

Structure (SMILES): Cc1ccc(C(=O)NC2CC2)cc1-c1ccn2c(C3(C)CC3)nnc2c1
IC50 [1]: 232 nM

Structure (SMILES): Cc1c(F)cc(C(=O)NC2CC2)cc1-c1c(F)cn2c(C(C)(C)N)nnc2c1F
IC50 [1]: 822 nM

Structure (SMILES): COC(C)c1nnc2cc(-c3cc(C(=O)NC4CC4)ccc3C)ccn12 (stereo not given)
IC50 [1]: 1060 nM

Molecules with a lower IC50 [1], results first:

IC50 [1]: 143 nM
Structure (SMILES): CC(C)(C)c1nnc2ccc(Sc3ccc(F)cc3F)cn12

metabolised at 0.5 h, 5 µM [2]: 6%
inhibition (INH) [3]: Not Active
inhibition (INH) [5]: Not Active
clearance [6]: 2.7 mL/min/kg
AUC [7]: 8010 ng·h/mL
clearance [8]: 2.3 mL/min/kg
bioavailability [28]: 79%
fraction unbound [9]: 0.21
fraction unbound [10]: 0.25
AUC [11]: 38600 ng·h/mL
Papp B→A at 12.5 µM [14]: 25 ×10⁻⁶ cm/s
inhibition (INH) [15]: Not Active
half-life [16]: 7.3 h
IC50 [29]: 2000 nM
metabolised at 0.5 h, 5 µM [17]: < 5%
Cmax [30]: 185 ng/mL
AUC [31]: 5060 ng·h/mL
AUC [18]: 6440 ng·h/mL
inhibition (INH) [19]: Not Active
Vd [20]: 0.57 L/kg
Papp A→B at 12.5 µM [21]: 41 ×10⁻⁶ cm/s
IC50 [1]: 116 nM
Vd [22]: 1.6 L/kg
Cmax [23]: 3470 ng/mL
bioavailability [25]: 50%
half-life [26]: 3.3 h
inhibition (INH) [27]: Not Active
Structure (SMILES): Cc1c(F)cc(C(=O)NC2CC2)cc1-c1c(F)cn2c(C(C)(C)C)nnc2c1F
Activity [32]: 33%
ED50 [33]: 1.36 mg/kg
inhibition in vivo at 3 mg/kg [34]: 67%
Activity [24]: Non-toxic

metabolised at 0.5 h, 5 µM [2]: < 5%
inhibition (INH) [3]: Not Active
inhibition [4]: 66%
inhibition (INH) [5]: Not Active
clearance [6]: 6.2 mL/min/kg
AUC [7]: 2670 ng·h/mL
clearance [8]: 6.5 mL/min/kg
fraction unbound [9]: 0.16
fraction unbound [10]: 0.21
AUC [11]: 17800 ng·h/mL
inhibition [13]: 66%
Papp B→A at 12.5 µM [14]: 23 ×10⁻⁶ cm/s
inhibition (INH) [15]: Not Active
half-life [16]: 3.5 h
metabolised at 0.5 h, 5 µM [17]: < 5%
AUC [18]: 2770 ng·h/mL
inhibition (INH) [19]: Not Active
Vd [20]: 1.3 L/kg
Papp A→B at 12.5 µM [21]: 27 ×10⁻⁶ cm/s
IC50 [1]: 48 nM
Vd [22]: 1.6 L/kg
Cmax [23]: 2580 ng/mL
bioavailability [25]: 66%
half-life [26]: 3.8 h
inhibition (INH) [27]: Not Active
Structure (SMILES): Cc1c(F)cc(C(=O)NC2CC2)cc1-c1ccn2c(C(C)(C)C)nnc2c1
IC50 [12]: 107000 nM
Activity [24]: Non-toxic

IC50 [1]: 25 nM
Structure (SMILES): Cc1ccc(C(=O)NC2CC2)cc1-c1ccn2c(C3CC3)nnc2c1
